Experimental data from different studies.
Protocols differ between the studies behind these lines.
KIT: Mast/stem cell growth factor receptor Kit (KIT, Homo sapiens, UniProt P10721)
KIT V559D/V654A: Mast/stem cell growth factor receptor Kit (KIT, Homo sapiens, UniProt P10721, V559D/V654A)
KIT V559D: Mast/stem cell growth factor receptor Kit (KIT, Homo sapiens, UniProt P10721, V559D)
KIT L576P: Mast/stem cell growth factor receptor Kit (KIT, Homo sapiens, UniProt P10721, L576P)
KIT A829P: Mast/stem cell growth factor receptor Kit (KIT, Homo sapiens, UniProt P10721, A829P)
KIT T670I/V559D: Mast/stem cell growth factor receptor Kit (KIT, Homo sapiens, UniProt P10721, T670I/V559D)
KIT D816H: Mast/stem cell growth factor receptor Kit (KIT, Homo sapiens, UniProt P10721, D816H)
KIT autoinhibited: Mast/stem cell growth factor receptor Kit, autoinhibited (KIT, Homo sapiens, UniProt P10721)
KIT D816V: Mast/stem cell growth factor receptor Kit (KIT, Homo sapiens, UniProt P10721, D816V)

Compound | target | test | setting | remaining binding
O=C(c1ccc(Nc2ncc(Cl)c(-c3cc4ccccc4s3)n2)cc1)N1CCC(N2CCCC2)CC1 | KIT | binding, competition with immobilised ligand | 1 µM | 18%
C=CC(=O)N1CCC(C(=O)NCC(=O)N2CCN(c3nc(-c4cnc(N)nc4C(F)F)nc(N4CCOCC4)n3)CC2)CC1 | KIT V559D/V654A | binding, competition with immobilised ligand | 1 µM | 100%
CNC(=O)Nc1ccc2c(c1)[C@@]1(CC2)OC(=O)N(CC(=O)N(Cc2ccc(F)cc2)[C@@H](C)C(F)(F)F)C1=O | KIT V559D | cell-free assay, competition with immobilised ligand | 1 µM | 100%
COc1cnc(Nc2cccc(S(N)(=O)=O)c2)nc1N1CCN(c2ccccc2)CC1 | KIT | binding, competition with immobilised ligand | 1 µM | 93%
C[C@@H]1CCN(c2nccc(-c3cnn4ncccc34)n2)C1 | KIT L576P | binding | 1 µM | 100%
CN1CCN(c2ccc(Nc3nccc(-c4ccccc4)n3)cc2C(F)(F)F)CC1 | KIT A829P | binding | 10 µM | 20%
O=C(Nc1cccnn1)N1CCC(=Cc2cccc(Oc3ccc(C(F)(F)F)cn3)c2)CC1 | KIT L576P | binding, competition with immobilised ligand | 1 µM | 0%
O=C(NCC1CCOCC1)c1n[nH]cc1NC(=O)c1c(F)cccc1F | KIT A829P | binding, competition with immobilised ligand | 1 µM | 84%
O=C(c1ccc(Nc2ncc(Cl)c(-c3ccc(Cl)s3)n2)cc1)N1CCC(N2CCCC2)CC1 | KIT | binding, competition with immobilised ligand | 1 µM | 0.05%
CCS(=O)(=O)c1cc2cc(C[C@](O)(CC(C)(C)c3ccc(F)cc3C(N)=O)C(F)(F)F)[nH]c2cn1 | KIT L576P | cell-free assay, competition with immobilised ligand | 1 µM | 83%
CN(CCCC(F)(F)F)c1nccc(-c2cnn3ncccc23)n1 | KIT T670I/V559D | binding | 1 µM | 100%
O=C(Nc1c[nH]nc1C(=O)NC1CCNCC1)c1cc(F)cc(F)c1 | KIT L576P | binding, competition with immobilised ligand | 1 µM | 100%
Cc1cnn2ncc(-c3ccnc(N(C)C)n3)c2c1 | KIT V559D/V654A | binding | 1 µM | 100%
Cc1cnc(Nc2ccc(C(=O)N3CCC(N4CCCC4)CC3)cc2)nc1-c1cc2ccccc2s1 | KIT V559D/V654A | binding, competition with immobilised ligand | 1 µM | 29%
O=c1nc(-c2ccccn2)sc2ccccc12 | KIT A829P | binding, competition with immobilised ligand | 1 µM | 100%
CN(C)c1ncc(F)c(-c2cnn3ncccc23)n1 | KIT D816H | binding | 1 µM | 72%
O=C(NCCCN1CCOCC1)c1ccc(Nc2nccc(-c3cc4ccccc4s3)n2)cc1 | KIT autoinhibited | binding, competition with immobilised ligand | 1 µM | 76%

Compound | target | test | setting | remaining binding
C[C@@H](c1ccc(-n2cnc3c(N)ncnc32)cc1)N1CCc2nn(C)c(Cc3ccccc3)c2C1=O | KIT autoinhibited | binding, competition with immobilised ligand | 0.1 µM | 97%
Nc1ncc2c(n1)-c1c([nH]c3ccc(C#CC4CC4)cc13)CCCC2 | KIT autoinhibited | binding, competition with immobilised ligand | 1 µM | 86%
F[C@@H]1CCN(c2nccc(-c3cnn4ncccc34)n2)C1 | KIT V559D/V654A | binding | 1 µM | 74%
O=C(NS(=O)(=O)c1ccc(NCC2CCOCC2)c([N+](=O)[O-])c1)c1ccc(N2CCN(Cc3ccc(C(F)(F)F)cc3-c3ccc(Cl)cc3)CC2)cc1Oc1cnc2[nH]ccc2c1 | KIT autoinhibited | cell-free assay, competition with immobilised ligand | 1 µM | 100%
O=C(NCCCN1CCOCC1)c1ccc(Nc2ncc(Cl)c(-c3ccc(Cl)s3)n2)cc1 | KIT D816H | binding, competition with immobilised ligand | 1 µM | 22%
CN(C)c1nccc(-c2cnc3ncccn23)n1 | KIT A829P | binding | 1 µM | 54%
CNC(=O)Nc1ccc2c(c1)CC[C@@]21OC(=O)N(CC(=O)N(Cc2ccc(F)cc2)[C@@H](C)C(F)(F)F)C1=O | KIT V559D | cell-free assay, competition with immobilised ligand | 1 µM | 100%
COc1cnc(Nc2cccc(S(N)(=O)=O)c2)nc1N1CCN(c2ccccc2)C(=O)C1 | KIT autoinhibited | binding, competition with immobilised ligand | 1 µM | 95%
c1cnn2ncc(-c3ccnc(N4CCC45COC5)n3)c2c1 | KIT T670I/V559D | binding | 1 µM | 84%
CNC(=O)[C@@H]1CC[C@@H](n2c(-c3ccc4cnccc4c3)nc3ccc(C(=O)NCc4cccc(C(N)=O)c4)cc32)C1 | KIT D816V | binding, competition with immobilised ligand | 1 µM | 99%
Cc1cc(NC(=O)c2cccc(S(F)(F)(F)(F)F)c2)cc(-n2ccn3nc(-c4cccnc4)cc23)c1 | KIT | cell-free assay, competition with immobilised ligand | 1 µM | 89.5%
CCN1CCN(Cc2ccc(C(=O)Nc3ccc(C)c(Oc4ccc5c(c4)CC(=O)N5)c3)cc2C(F)(F)F)CC1 | KIT D816H | binding, competition with immobilised ligand | 1 µM | 100%
O=C(c1ccc(Nc2nccc(-c3cc4ccccc4s3)n2)cc1)N1CCC(N2CCCC2)CC1 | KIT V559D/V654A | binding, competition with immobilised ligand | 1 µM | 63%
c1cncc(-c2cccc(Nc3nccc(NC4CCCCC4)n3)c2)c1 | KIT T670I/V559D | binding, competition with immobilised ligand | 10 µM | 29%
N[C@@H]1CCN(c2nccc(-c3cnn4ncccc34)n2)C1 | KIT | binding | 1 µM | 95%
COc1cccc(CNC(=O)c2nc3scc(COCc4ccc(C(=O)O)cc4)c3c(=O)[nH]2)c1 | KIT D816V | cell-free assay, competition with immobilised ligand | 1 µM | 100%
